pEC50, pIC50, pKi: −log10 of the molar value. Each block holds one compound with its values, some of them ahead of it.
Columns and labels:
Histamine H3 receptor [1] = molecular target: T1, Histamine H3 receptor (Homo sapiens, UniProt Q9Y5N1); assay: Agonist activity at human recombinant histamine H3 receptor expressed in CHO cells assessed as [35S]GTPgammaS binding after 1 hr by liquid scintillation counting; format: functional, cell-based; settings: read-out: EC50
In short: (§1)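 Used CHO cells stably expressing the human H3R for both affinity (pKi) and functional agonist measurements. Each value is the mean ± SEM of n = 3.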

Histamine H3 receptor [2] = molecular target: T1, Histamine H3 receptor; assay: Agonist activity at human recombinant histamine H3 receptor expressed in CHO cells assessed as [35S]GTPgammaS binding at 10 nM after 1 hr by liquid scintillation counting relative to (R)-alpha-methylhistamine; format: functional, cell-based
In short: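 CHO cells stably expressing human H3R. Agonist response is given as a percent of the response to the reference H3R agonist. Results are mean ± SEM, n = 3.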

Histamine H3 receptor [3] = molecular target: T1, Histamine H3 receptor; assay: Displacement of [3H[N-alpha-methylhistamine form human recombinant histamine H3 receptor expressed in CHO cells after 1 hr by liquid scintillation counting; format: cell-based; in short: as §1
Mus musculus [4] = assay: Antistress activity against isolation-induced aggressive behavior in ICR mouse assessed as duration of attacks to intruder mouse at 30 mg/kg, po measured for 10 mins by resident-intruder test (RVb = 54.5 +/- 6.7 sec); format: functional
Mus musculus [5] = assay: Antistress activity against isolation-induced aggressive behavior in ICR mouse assessed as duration of attacks to intruder mouse at 7.5 mg/kg, po measured for 10 mins by resident-intruder test (RVb = 54.5 +/- 6.7 sec); format: functional
[6] = Inhibition of alpha1 adrenergic receptor
D(1A) dopamine receptor = D(1A) dopamine receptor (Homo sapiens, UniProt P21728); assay: Inhibition of dopamine D1 receptor
[7] = Ratio of drug level in brain to plasma in Wistar rat at 5 mg/kg, po after 1 hr; format: ADME, organism-based; set-up: dose 5 mg/kg, route oral; settings: brain and plasma, read-out: BPR
In short: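 Brain/plasma concentration ratio was determined in rats 1 h after administration, with n = 2.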

[8] = molecular target: 5-hydroxytryptamine receptor 2A (Homo sapiens, UniProt P28223); assay: Inhibition of 5HT2A receptor
Mus musculus [9] = assay: Antistress activity against isolation-induced aggressive behavior in ICR mouse assessed as duration of attacks to intruder mouse at 3 mg/kg, po measured for 10 mins by resident-intruder test (RVb = 54.5 +/- 6.7 sec); format: functional
[10] = Volume of distribution at steady state in Wistar rat at 2 mg/kg, iv after 6 hrs by LC-MS/MS analysis; format: ADME, organism-based; set-up: dose 2 mg/kg, route intravenous; settings: in vivo, read-out: Vdss
In short: (§2)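 Rats received 2 mg/kg iv, with n = 2. Total clearance (L/h/kg), steady-state volume of distribution (L/kg) and half-life (h) were derived.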

[11] = molecular target: Beta-1 adrenergic receptor (Homo sapiens, UniProt P08588); assay: Inhibition of beta-1 adrenergic receptor
[12] = Oral bioavailability in Wistar rat at 5 mg/kg after 24 hrs by LC-MS/MS analysis; format: ADME, organism-based; settings: in vivo
In short: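 In rat, an oral dose of 5 mg/kg (n = 2) was used to determine AUC0-inf and bioavailability (%).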

Cytochrome P450 2C19 = Cytochrome P450 2C19 (Homo sapiens, UniProt P33261); assay: Inhibition of human CYP2C19 expressed in insect cell microsome after 30 mins by fluorescence assay; format: ADME, microsomes
[13] = molecular target: Beta-2 adrenergic receptor (Homo sapiens, UniProt P07550); assay: Inhibition of beta2 adrenergic receptor
Histamine H1 receptor = Histamine H1 receptor (Homo sapiens, UniProt P35367); assay: Inhibition of histamine H1 receptor
Cytochrome P450 1A2 = molecular target: T2, Cytochrome P450 1A2 (Homo sapiens, UniProt P05177); assay: Inhibition of human CYP1A2 expressed in insect cell microsome after 15 mins by fluorescence assay; format: ADME, microsomes
T2 sequence (P05177 whole entry): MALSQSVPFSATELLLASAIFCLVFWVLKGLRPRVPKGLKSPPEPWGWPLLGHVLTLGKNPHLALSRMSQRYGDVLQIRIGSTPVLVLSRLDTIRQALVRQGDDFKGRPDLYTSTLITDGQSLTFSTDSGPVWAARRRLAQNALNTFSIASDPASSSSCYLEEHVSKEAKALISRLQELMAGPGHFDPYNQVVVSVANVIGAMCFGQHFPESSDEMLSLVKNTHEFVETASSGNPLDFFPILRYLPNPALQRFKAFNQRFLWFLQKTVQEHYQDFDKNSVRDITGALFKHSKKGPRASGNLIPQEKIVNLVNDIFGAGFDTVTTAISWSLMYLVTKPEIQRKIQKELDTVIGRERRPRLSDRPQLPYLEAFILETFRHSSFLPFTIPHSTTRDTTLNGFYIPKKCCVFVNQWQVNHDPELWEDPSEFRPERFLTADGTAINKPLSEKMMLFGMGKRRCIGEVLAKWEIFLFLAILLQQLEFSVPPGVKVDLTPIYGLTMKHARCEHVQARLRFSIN

Mus musculus [14] = assay: In-vivo agonist activity at histamine H3 receptor in ddY mouse assessed as N-tele-methylhistamine level per gram of brain at 30 mg/kg, po by gas chromatography (RVb = 315 +/- 20 ng); format: functional, organism-based; set-up: dose 30 mg/kg
[15] = Half life in Wistar rat at 2 mg/kg, iv after 6 hrs by LC-MS/MS analysis; format: ADME, organism-based; set-up: dose 2 mg/kg, route intravenous; settings: in vivo; in short: as §2
D(2) dopamine receptor = D(2) dopamine receptor (Homo sapiens, UniProt P14416); assay: Inhibition of dopamine D2 receptor
Mus musculus [16] = assay: In-vivo agonist activity at histamine H3 receptor in ddY mouse assessed as N-tele-methylhistamine level per gram of brain at 5 mg/kg, po by gas chromatography (RVb = 315 +/- 20 ng); format: functional, organism-based; set-up: dose 5 mg/kg
Histamine H2 receptor = Histamine H2 receptor (Homo sapiens, UniProt P25021); assay: Inhibition of histamine H2 receptor
[17] = molecular target: Muscarinic acetylcholine receptor M3 (Homo sapiens, UniProt P20309); assay: Inhibition of muscarinic M3 receptor
[18] = Total clearance in Wistar rat at 2 mg/kg, iv after 6 hrs by LC-MS/MS analysis; format: ADME, organism-based; set-up: dose 2 mg/kg, route intravenous; settings: in vivo; in short: as §2
D(3) dopamine receptor = D(3) dopamine receptor (Homo sapiens, UniProt P35462); assay: Inhibition of dopamine D3 receptor
Mus musculus [19] = assay: In-vivo agonist activity at histamine H3 receptor in ddY mouse assessed as N-tele-methylhistamine level per gram of brain at 1 mg/kg, po by gas chromatography (RVb = 315 +/- 20 ng); format: functional, organism-based; set-up: dose 1 mg/kg
Histamine H4 receptor = Histamine H4 receptor (Homo sapiens, UniProt Q9H3N8); assay: Inhibition of human recombinant histamine H4 receptor expressed in CHO cells; format: cell-based
Cytochrome P450 3A4 = Cytochrome P450 3A4 (Homo sapiens, UniProt P08684); assay: Inhibition of human CYP3A4 expressed in insect cell microsome after 30 mins by fluorescence assay; format: ADME, microsomes
Cytochrome P450 2D6 = Cytochrome P450 2D6 (Homo sapiens, UniProt P10635); assay: Inhibition of human CYP2D6 expressed in insect cell microsome after 30 mins by fluorescence assay; format: ADME, microsomes
[20] = molecular target: T3, Muscarinic acetylcholine receptor M1 (Homo sapiens, UniProt P11229); assay: Inhibition of muscarinic M1 receptor
T3 sequence (P11229 whole entry): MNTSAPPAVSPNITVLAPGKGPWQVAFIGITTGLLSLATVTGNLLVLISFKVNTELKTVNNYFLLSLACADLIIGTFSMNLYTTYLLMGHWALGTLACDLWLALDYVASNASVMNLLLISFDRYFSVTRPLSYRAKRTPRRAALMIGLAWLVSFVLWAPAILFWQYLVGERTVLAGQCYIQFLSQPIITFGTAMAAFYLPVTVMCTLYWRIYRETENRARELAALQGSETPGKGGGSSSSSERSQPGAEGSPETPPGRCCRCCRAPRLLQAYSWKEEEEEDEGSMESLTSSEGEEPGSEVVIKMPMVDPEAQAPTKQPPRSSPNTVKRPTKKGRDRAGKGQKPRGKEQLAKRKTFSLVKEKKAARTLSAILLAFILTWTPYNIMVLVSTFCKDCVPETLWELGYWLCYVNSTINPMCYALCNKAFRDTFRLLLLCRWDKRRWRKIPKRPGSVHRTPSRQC

[21] = molecular target: T4, 5-hydroxytryptamine receptor 1A (Homo sapiens, UniProt P08908); assay: Inhibition of 5HT1A receptor
T4 sequence (P08908 whole entry): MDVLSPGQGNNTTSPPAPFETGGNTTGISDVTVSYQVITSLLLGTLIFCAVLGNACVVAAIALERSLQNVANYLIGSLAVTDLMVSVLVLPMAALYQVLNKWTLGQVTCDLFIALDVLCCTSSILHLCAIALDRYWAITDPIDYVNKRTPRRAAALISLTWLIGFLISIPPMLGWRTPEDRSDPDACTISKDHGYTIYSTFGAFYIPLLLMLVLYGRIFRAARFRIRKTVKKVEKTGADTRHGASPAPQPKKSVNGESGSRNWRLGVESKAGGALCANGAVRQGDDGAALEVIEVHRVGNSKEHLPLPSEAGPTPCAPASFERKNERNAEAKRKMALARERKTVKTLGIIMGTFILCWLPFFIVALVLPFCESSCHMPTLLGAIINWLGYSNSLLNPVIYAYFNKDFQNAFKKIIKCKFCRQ

[22] = Metabolic stability in rat liver S9 fraction assessed as […] after 60 mins by HPLC analysis; format: ADME, subcellular; settings: s9, 1 h
In short: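 Rat S9 metabolic activity was expressed as pmol/min/mg protein, reported as mean ± SEM with n = 3.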

[23] = molecular target: T5, 5-hydroxytryptamine receptor 3A (Homo sapiens, UniProt P46098); assay: Inhibition of 5HT3 receptor
T5 sequence (P46098 whole entry): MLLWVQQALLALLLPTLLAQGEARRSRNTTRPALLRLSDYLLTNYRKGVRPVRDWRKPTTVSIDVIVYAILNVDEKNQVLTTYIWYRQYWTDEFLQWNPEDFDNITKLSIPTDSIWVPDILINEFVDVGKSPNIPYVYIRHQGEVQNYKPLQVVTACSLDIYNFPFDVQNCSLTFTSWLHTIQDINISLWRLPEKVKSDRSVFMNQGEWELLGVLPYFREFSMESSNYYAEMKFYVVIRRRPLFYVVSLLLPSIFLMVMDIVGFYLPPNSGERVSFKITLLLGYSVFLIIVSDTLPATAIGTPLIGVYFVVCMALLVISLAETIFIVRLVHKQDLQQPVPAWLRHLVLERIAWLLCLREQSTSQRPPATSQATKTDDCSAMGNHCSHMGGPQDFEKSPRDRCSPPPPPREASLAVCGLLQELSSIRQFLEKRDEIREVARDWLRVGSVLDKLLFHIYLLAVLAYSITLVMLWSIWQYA

T1 sequence (Q9Y5N1 whole entry): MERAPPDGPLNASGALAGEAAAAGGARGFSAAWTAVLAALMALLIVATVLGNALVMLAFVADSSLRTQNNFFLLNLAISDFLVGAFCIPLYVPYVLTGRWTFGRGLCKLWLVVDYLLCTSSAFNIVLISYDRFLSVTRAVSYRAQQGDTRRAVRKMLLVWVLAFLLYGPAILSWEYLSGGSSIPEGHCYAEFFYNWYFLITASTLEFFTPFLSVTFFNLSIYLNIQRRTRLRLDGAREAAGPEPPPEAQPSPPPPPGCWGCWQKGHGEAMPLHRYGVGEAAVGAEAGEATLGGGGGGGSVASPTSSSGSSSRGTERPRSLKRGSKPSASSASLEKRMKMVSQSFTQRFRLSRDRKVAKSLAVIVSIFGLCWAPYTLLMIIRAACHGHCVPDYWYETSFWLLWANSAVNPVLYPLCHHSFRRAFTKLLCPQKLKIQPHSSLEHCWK
Beta-1 adrenergic receptor, sequence (P08588 whole entry): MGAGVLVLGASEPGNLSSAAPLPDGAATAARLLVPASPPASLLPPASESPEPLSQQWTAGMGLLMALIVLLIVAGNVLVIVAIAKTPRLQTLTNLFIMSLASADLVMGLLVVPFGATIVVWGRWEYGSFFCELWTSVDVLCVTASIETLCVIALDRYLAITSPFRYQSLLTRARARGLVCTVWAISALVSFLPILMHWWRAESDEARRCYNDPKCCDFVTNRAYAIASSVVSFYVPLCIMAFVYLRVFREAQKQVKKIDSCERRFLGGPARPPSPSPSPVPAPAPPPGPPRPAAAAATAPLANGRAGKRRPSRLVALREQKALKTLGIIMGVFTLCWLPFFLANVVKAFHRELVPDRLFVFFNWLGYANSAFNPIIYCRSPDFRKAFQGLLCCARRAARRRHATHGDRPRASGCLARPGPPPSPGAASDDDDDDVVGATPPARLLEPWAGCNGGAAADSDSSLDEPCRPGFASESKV
D(2) dopamine receptor, sequence (P14416 whole entry): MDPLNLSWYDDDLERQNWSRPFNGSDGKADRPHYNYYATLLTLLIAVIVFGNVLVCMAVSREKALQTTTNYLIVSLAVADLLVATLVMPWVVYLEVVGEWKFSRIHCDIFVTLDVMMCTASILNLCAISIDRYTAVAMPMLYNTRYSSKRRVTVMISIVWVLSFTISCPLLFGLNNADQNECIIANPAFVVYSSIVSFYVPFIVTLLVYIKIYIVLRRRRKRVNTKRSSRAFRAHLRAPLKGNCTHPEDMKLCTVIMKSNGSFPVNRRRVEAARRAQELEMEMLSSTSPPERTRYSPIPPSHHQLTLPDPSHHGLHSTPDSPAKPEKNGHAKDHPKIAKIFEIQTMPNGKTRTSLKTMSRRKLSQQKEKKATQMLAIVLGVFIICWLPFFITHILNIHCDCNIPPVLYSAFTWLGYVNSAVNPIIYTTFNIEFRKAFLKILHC
D(3) dopamine receptor, sequence (P35462 whole entry): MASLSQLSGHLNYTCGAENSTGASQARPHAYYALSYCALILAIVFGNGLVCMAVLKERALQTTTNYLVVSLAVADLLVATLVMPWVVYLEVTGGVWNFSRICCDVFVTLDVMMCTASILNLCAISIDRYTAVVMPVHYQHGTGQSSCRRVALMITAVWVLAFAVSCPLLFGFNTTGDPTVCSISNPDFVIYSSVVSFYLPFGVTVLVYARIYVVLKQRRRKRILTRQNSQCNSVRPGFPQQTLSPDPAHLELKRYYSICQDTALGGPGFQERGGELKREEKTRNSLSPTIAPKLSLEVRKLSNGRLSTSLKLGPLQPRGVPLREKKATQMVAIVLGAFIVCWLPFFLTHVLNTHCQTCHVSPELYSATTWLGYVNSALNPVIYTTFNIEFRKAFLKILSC
5-hydroxytryptamine receptor 2A, sequence (P28223 whole entry): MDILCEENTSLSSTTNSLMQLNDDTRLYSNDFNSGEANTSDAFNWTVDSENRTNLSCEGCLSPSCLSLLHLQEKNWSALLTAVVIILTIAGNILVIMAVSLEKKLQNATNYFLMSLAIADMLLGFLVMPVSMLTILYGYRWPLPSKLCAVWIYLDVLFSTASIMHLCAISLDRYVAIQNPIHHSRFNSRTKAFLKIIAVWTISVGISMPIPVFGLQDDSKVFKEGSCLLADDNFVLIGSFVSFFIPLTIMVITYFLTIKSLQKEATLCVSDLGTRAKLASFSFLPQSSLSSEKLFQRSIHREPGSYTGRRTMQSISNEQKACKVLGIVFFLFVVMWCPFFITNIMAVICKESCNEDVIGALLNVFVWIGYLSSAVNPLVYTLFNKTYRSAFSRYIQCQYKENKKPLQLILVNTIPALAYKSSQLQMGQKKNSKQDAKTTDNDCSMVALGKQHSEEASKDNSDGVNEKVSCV
Muscarinic acetylcholine receptor M3, sequence (P20309 whole entry): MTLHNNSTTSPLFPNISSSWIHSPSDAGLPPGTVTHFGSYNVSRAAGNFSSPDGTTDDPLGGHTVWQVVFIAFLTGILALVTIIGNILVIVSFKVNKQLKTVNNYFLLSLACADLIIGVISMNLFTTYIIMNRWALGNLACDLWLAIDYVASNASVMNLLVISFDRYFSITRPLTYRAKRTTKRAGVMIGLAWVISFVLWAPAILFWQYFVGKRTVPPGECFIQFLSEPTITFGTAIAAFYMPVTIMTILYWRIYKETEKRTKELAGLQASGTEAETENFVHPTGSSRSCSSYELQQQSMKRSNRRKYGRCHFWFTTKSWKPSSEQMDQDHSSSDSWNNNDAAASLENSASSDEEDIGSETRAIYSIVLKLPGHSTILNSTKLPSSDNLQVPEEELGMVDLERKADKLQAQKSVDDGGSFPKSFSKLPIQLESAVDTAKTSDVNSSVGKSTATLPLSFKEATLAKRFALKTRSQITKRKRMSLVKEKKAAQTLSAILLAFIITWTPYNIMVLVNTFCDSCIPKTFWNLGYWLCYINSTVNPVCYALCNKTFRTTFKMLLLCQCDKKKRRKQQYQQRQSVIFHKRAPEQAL
Cytochrome P450 3A4, sequence (P08684 whole entry): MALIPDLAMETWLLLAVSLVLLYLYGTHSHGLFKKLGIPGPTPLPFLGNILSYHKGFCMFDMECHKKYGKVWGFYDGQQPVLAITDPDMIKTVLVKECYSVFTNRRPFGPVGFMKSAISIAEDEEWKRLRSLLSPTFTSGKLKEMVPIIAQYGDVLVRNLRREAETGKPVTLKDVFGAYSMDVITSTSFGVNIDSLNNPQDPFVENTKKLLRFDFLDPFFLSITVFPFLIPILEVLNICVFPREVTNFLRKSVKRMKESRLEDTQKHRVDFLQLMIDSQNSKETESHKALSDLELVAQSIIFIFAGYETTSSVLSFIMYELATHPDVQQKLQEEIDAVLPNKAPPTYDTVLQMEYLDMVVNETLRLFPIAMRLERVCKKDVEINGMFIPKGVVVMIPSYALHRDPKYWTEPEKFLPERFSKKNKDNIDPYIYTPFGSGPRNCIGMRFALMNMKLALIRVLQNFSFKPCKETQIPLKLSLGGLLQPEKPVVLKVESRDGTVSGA
Histamine H1 receptor, sequence (P35367 whole entry): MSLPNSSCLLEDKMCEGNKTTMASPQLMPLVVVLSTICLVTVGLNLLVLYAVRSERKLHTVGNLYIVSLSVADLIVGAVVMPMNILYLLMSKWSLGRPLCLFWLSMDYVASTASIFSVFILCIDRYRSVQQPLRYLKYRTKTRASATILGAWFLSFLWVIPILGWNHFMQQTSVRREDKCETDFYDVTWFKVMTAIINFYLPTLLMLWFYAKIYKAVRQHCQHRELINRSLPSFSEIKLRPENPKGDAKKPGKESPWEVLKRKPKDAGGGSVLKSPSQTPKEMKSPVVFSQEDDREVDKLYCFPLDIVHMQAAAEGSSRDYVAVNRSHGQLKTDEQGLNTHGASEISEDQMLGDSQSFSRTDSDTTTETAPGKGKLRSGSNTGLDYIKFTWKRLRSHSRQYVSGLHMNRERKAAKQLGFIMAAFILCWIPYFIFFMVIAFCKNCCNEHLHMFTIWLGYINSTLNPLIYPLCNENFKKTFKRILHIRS
Beta-2 adrenergic receptor, sequence (P07550 whole entry): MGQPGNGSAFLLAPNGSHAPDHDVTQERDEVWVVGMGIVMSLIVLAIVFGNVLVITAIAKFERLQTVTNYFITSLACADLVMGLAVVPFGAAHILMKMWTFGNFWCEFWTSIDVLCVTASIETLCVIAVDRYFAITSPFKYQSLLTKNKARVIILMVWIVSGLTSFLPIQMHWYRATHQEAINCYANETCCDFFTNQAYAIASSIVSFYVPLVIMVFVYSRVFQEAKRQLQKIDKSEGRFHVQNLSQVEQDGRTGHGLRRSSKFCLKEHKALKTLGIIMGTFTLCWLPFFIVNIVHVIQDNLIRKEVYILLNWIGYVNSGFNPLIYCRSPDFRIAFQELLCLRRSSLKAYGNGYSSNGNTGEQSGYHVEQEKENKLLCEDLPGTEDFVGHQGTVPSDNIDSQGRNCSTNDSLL
Cytochrome P450 2D6, sequence (P10635 whole entry): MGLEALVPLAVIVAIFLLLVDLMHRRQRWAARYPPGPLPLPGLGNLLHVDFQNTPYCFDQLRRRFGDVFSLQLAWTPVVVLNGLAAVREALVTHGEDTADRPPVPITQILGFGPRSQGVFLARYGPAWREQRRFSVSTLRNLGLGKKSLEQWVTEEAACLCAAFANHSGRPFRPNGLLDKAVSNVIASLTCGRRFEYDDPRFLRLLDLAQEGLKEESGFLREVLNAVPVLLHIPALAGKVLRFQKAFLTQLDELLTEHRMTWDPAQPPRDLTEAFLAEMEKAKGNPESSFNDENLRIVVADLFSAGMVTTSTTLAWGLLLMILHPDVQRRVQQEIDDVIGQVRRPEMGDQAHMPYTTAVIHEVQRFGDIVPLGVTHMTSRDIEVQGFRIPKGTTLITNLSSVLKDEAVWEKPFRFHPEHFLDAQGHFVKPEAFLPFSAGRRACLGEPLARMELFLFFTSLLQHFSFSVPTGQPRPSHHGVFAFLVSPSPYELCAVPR

SMILES: COCCCC/C(=N\OCCN)c1ccc(C(F)(F)F)cc1 [FLUVOXAMINE]
Time (Mus musculus [4]): 19.9 s | Time (Mus musculus [5]): 30.7 s

SMILES: N=C(N)SCCc1cnc[nH]1 [IMETIT]
pEC50 (Histamine H3 receptor [1]): 8.62 | pKi (Histamine H3 receptor [3]): 9.24

SMILES: NCCc1c[nH]cn1 [HISTAMINE]
Activity (Histamine H3 receptor [2]): 110%

SMILES: c1nc(CCNC2CCCCC2)c[nH]1
pEC50 (Histamine H3 receptor [1]): 5.47 | Activity (Histamine H3 receptor [2]): 31% | pKi (Histamine H3 receptor [3]): 5.80

More lines, main results first:

pEC50 (Histamine H3 receptor [1]): 8.34 | Activity (Histamine H3 receptor [2]): 48% | pKi (Histamine H3 receptor [3]): 8.66
SMILES: CC(C)(C)c1cccc(NCCc2c[nH]cn2)c1

Activity (Histamine H3 receptor [2]): 59%
SMILES: Cc1ccc(NCCc2c[nH]cn2)cc1C

pEC50 (Histamine H3 receptor [1]): 7.72 | Activity (Histamine H3 receptor [2]): 56% | pKi (Histamine H3 receptor [3]): 8.96
SMILES: FC(F)(F)c1ccc(NCCc2c[nH]cn2)cc1

pKi [6]: < 6.00 | pKi (D(1A) dopamine receptor): < 6.00 | Kp at 1 h [7]: 6 | pKi [8]: < 6.00 | Vd [10]: 3.4 L/kg | pKi [11]: < 6.00 | bioavailability [12]: 53.5% | pIC50 (Cytochrome P450 2C19): 8.07 | pKi [13]: < 6.00 | pKi (Histamine H1 receptor): < 6.00 | pIC50 (Cytochrome P450 1A2): 6.17 | half-life [15]: 1 h | pKi (D(2) dopamine receptor): < 6.00 | pEC50 (Histamine H3 receptor [1]): 9.12 | Activity (Histamine H3 receptor [2]): 77% | pKi (Histamine H2 receptor): < 6.00 | pKi [17]: < 6.00 | clearance [18]: 46.7 mL/min/kg | pKi (D(3) dopamine receptor): < 6.00 | pKi (Histamine H4 receptor): 8.96 | pIC50 (Cytochrome P450 3A4): 6.33 | pIC50 (Cytochrome P450 2D6): 6.17 | pKi [20]: < 6.00 | pKi [21]: < 6.00 | pKi (Histamine H3 receptor [3]): 9.77 | Stability [22]: 13 pmol/min | pKi [23]: < 6.00
SMILES: CC(C)(C)c1ccc(SCCc2c[nH]cn2)cc1
Time (Mus musculus [9]): 42.9 s | Nτ-methylhistamine level (Mus musculus [14]): 96 ng/g | Nτ-methylhistamine level (Mus musculus [16]): 92 ng/g | Time (Mus musculus [4]): 16.3 s | Nτ-methylhistamine level (Mus musculus [19]): 298 ng/g

pEC50 (Histamine H3 receptor [1]): 7.60 | pKi (Histamine H3 receptor [3]): 8.00
SMILES: Cc1ccc(NCCc2cnc[nH]2)cc1C

— ChEMBL document CHEMBL1158577, “Role of hydrophobic substituents on the terminal nitrogen of histamine in receptor binding and agonist activity: development of an orally active histamine type 3 receptor agonist and evaluation of its antistress activity in mice” (J Med Chem, 2010)
